Screens as filed in PubChem.
An excerpt weighted towards active compounds, which were near 3% of everything screened.
SENP8 block-1: inhibitors of human SENP8 protease; inhibition, % at 20 µM; 0.64% of 360,000 active; AID 602440; recombinant SENP8, Nedd8 substrate fluorescence; Q96LD8; in the data active means inhibition mostly above about 40%, no sharp cut-off; inactive means mostly below about 27%
SENP8 block-2: SENP8 protease inhibition; purified SENP8, Z-RLRGG-aminoluciferin cleavage, luminescence; inhibition, % at 10 µM; Q96LD8; 1.2% of 330,000 active; in the data active means inhibition above about 50%
Apaf1 inhib: blocks human Apaf-1 apoptosome activity. O14727. reconstituted apoptosome caspase-3 activity, DEVD-Rh110 fluorescence. inhibition, % at 20 µM. 0.71% of 330,000 active. AID 489030; active means inhibition of at least 40% at 20 µM
Target sequence (O14727 whole entry, looked up): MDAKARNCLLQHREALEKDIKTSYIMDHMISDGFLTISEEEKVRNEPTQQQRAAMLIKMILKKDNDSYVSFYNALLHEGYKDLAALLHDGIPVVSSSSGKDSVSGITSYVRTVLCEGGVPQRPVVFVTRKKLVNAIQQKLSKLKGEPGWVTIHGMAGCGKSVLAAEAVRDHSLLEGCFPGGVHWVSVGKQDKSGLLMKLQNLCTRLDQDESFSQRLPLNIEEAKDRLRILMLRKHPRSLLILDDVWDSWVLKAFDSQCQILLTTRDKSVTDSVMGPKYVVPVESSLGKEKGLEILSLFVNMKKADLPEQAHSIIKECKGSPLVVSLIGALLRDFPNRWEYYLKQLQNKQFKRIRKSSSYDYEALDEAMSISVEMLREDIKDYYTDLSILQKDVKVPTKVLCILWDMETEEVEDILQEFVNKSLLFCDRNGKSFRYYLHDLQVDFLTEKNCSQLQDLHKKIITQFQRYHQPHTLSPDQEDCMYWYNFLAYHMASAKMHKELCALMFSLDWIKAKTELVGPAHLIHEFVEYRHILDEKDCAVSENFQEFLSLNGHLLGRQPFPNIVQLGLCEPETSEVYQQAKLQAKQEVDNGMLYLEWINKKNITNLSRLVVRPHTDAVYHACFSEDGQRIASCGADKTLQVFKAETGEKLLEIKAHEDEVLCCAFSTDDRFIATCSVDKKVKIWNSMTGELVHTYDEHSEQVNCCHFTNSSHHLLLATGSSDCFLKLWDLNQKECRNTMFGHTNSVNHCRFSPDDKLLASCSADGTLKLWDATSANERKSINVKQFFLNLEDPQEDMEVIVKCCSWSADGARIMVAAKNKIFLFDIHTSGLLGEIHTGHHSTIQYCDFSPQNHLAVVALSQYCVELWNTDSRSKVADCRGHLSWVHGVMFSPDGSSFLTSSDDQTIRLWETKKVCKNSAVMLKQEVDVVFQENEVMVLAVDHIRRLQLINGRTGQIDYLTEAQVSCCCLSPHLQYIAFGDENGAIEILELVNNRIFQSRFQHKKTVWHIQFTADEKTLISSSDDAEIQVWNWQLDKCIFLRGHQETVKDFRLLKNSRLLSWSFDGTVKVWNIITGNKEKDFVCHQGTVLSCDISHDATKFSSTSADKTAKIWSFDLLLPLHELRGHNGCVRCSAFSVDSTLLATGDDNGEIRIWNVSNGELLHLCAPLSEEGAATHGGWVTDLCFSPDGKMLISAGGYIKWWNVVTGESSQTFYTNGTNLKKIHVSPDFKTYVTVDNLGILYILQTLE
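Material: cell-free apoptosome with Apaf-1, procaspase-3 and caspase-9; Buffer or medium: Hepes pH 7.5 with detergent and BSA; Reagent: cytochrome c trigger plus (Z-DEVD)2-Rh110 caspase-3 substrate; Times: compound with Apaf-1, dATP, procaspase-3 30 min, then 50 min reaction, room temperature; Technique: Rh110 fluorescence intensity.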
SENP7 block: inhibitors of human SENP7 protease. Q9BQF6. recombinant SENP7, Z-RLRGG-aminoluciferin luminescence, 40 min. inhibition, % at 5 µM. 1.5% of 330,000 active. AID 434973;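 active means inhibition above about 50% at the single test dose, limit read from the data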
UBC13 polyUb: blocks human UBC13 polyubiquitin chain formation | P61088 | 0.47% of 330,000 active | TR-FRET | inhibition, % at 20 µM | AID 485273; in the data active means inhibition above about 45%, passing the limit was not always enough
SENP6 block: SENP6 protease inhibition; Q9GZR1; Recombinant SENP6 catalytic domain, aminoluciferin luminescence; 1.8% of 330,000 active; inhibition, % at 10 µM; AID 2599;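 active means inhibition above about 50% at the single tested dose, limit read from the data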
Apaf-1 inh conf2: Apaf-1 inhibition, single-dose confirmed. AID 504614. shares compounds with Apaf1 inhib. inhibition, % at 20 µM. reconstituted apoptosome, caspase-3 DEVD-Rh110 fluorescence. 25% of 1,800 active;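 active means mean inhibition of at least 40% at 20 µM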
Rh110 quench: Rh110 signal interference in Apaf-1 inhibitor counter-screen. shares compounds with Apaf1 inhib. Rh110 fluorescence interference, quenched caspase reaction. activation (fluorescence interference), % at 20 µM. 1,800 tested, under 10 active. AID 504615;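 active means signal rise of 40% or more at 20 µM, treated as a fluorescence artifact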
Apaf1 inh interf: counter-screen for Apaf-1 inhibitors: fluorescence interference, dose response. shares compounds with Apaf1 inhib. IC50, µM. 460 tested, under 10 active. fluorescence interference counterscreen, Apaf-1 assay format; call rule not given here
Large screens that a line does not name were inactive (follow-up assays come after a bar, where shown).

C/C(=C\C(=S)Nc1ccccc1)Nc1ccc2ccccc2c1	Apaf1 inhib 41.2 | Apaf-1 inh conf2 inactive | Rh110 quench inactive
O=S1(=O)C[C@H](N2CC[C@@H](O)C2)[C@@H](COCc2ccccc2)N1	none (no result: SENP8 block-2, Apaf1 inhib, SENP7 block, UBC13 polyUb, SENP6 block)
C/C(=C\C(=S)Nc1ccccc1)Nc1cccc2ccccc12	SENP8 block-2 71.4, Apaf1 inhib 96.6, SENP6 block 83.2 | Apaf-1 inh conf2 inactive | Rh110 quench inactive
S=C(NCc1ccccc1)Nc1ccc2ccccc2c1	none
CC1=C(C(N)=O)C(c2ccccc2)n2nc(-c3ccncc3)nc2N1 (centres undefined)	none
CCc1ccc(NC(=O)[C@H](Cc2c[nH]c3ccccc23)NC(=O)[C@@H]2Cc3ccccc3CN2)cc1	Apaf1 inhib 41 | Apaf-1 inh conf2 inactive | Rh110 quench inactive
C#CCOc1ccc(/C=C2/C(=O)N(c3cccc(C(=O)O)c3)N=C2C)cc1OC	Apaf1 inhib 42.6 | Apaf-1 inh conf2 inactive | Rh110 quench inactive
COc1ccc(C)cc1C1=Nc2ccccc2C1(C)C	none
CNC(=O)C1Cc2c(-c3ccc4c(c3)OCO4)ccnc2O1 (centres undefined)	none (no result: SENP8 block-2, Apaf1 inhib, SENP7 block, UBC13 polyUb, SENP6 block)
O=C(Nc1nc2c(s1)CCCC2)c1ccc2ncsc2c1	none
CCOC(=O)Nc1ccc(C)cc1NC(=O)OCC	none
CCOc1ccc(NC(=O)CN(C)C(=O)c2ccc(COc3ccccc3)cc2)cc1OCC	Apaf1 inhib 47.9 | Apaf-1 inh conf2 40.1 | Rh110 quench inactive | Apaf1 inh interf inactive
O=c1[nH]c(C2CCN(S(=O)(=O)c3ccc(C(F)(F)F)cc3)CC2)nc2c1nnn2Cc1ccc(F)cc1	Apaf1 inhib 41.2 | Apaf-1 inh conf2 inactive | Rh110 quench inactive
CCN1CCN(c2nc(N)c([N+](=O)[O-])c(Nc3cccc(C)c3)n2)CC1	none
COc1ccc2ccccc2c1C(O)c1nccn1C (centres undefined)	Apaf1 inhib 41 | Apaf-1 inh conf2 inactive | Rh110 quench inactive
CC(C)CCn1c(N)c(S(=O)(=O)c2cccs2)c2nc3ccccc3nc21	Apaf1 inhib 51.2 | Apaf-1 inh conf2 inactive | Rh110 quench inactive
Oc1ccc(C=NNC(=S)Nc2ccccc2)nc1	none (no result: SENP8 block-2, Apaf1 inhib, SENP7 block, UBC13 polyUb, SENP6 block)
COC(=O)C1=C(C)N(Cc2ccccc2)C(=NCCc2c[nH]c3ccccc23)N[C@H]1c1ccccc1	Apaf1 inhib 69 | Apaf-1 inh conf2 inactive | Rh110 quench inactive
CCOC(=O)c1cnc2ccc(C)cc2c1Nc1ccc(N2CCOCC2)cc1	Apaf1 inhib 41.1 | Apaf-1 inh conf2 inactive | Rh110 quench inactive
O=C(NCc1ccc2c(c1)OCO2)c1ccccc1	none
CCN1CCN(c2ccc(S(=O)(=O)N3CCCCC3)cc2NC(=O)COc2ccc(Cl)c(C)c2)CC1	Apaf1 inhib 44.7 | Apaf-1 inh conf2 inactive | Rh110 quench inactive
CCCCC[C@@H](C)N1C[C@@H](COCc2ccccc2)Oc2cc(N3CCC[C@@H]3COC)ccc2S1(=O)=O	none (no result: SENP8 block-2, Apaf1 inhib, SENP7 block, UBC13 polyUb, SENP6 block)
C=CCN1C=C2C(=O)C(C)(OC(=O)CCC(=O)OC)C(=O)C(Br)=C2C=C1c1ccc(OC)cc1 (centres undefined)	Apaf1 inhib 67 | Apaf-1 inh conf2 61 | Rh110 quench inactive | Apaf1 inh interf inactive
O=[N+]([O-])c1cc(CN2CCN(c3cccc(C(F)(F)F)c3)CC2)c2cccnc2c1O	Apaf1 inhib 42 (no result: SENP8 block-1) | Apaf-1 inh conf2 inactive | Rh110 quench inactive
Cc1cn([C@@H](CCCCNC(=O)OC(C)(C)C)C(=O)NCCCCCCCCCCC(=O)N2CCN(C(=O)OC(C)(C)C)CC2)nn1	none
COc1cc(-c2cc(=O)c3ccccc3o2)ccc1O	none
O=c1[nH]c(C2CCCN(S(=O)(=O)c3ccccc3F)C2)nc2c1nnn2Cc1ccccc1Cl (centres undefined)	Apaf1 inhib 41.2 | Apaf-1 inh conf2 inactive | Rh110 quench inactive
CN(C)c1ncnc2c1ncn2[C@H]1CN(Cc2ccc(Cl)cc2)C[C@@H](CO)O1	none (no result: SENP8 block-2, Apaf1 inhib, SENP7 block, UBC13 polyUb, SENP6 block)
COCCCN1C(=O)C(CC(=O)NCC2CCCCC2)CC(C(=O)N2CCOCC2)=C1C (centres undefined)	none (no result: SENP8 block-2, Apaf1 inhib, SENP7 block, UBC13 polyUb, SENP6 block)
CC(C)(C)OC(=O)[C@H](Cc1ccccc1)NC(=O)c1[nH]cnc1C(=O)N[C@@H](Cc1ccccc1)C(=O)OCc1ccccc1	none
CCOc1ccc(NC(=O)CN(C)C(=O)c2ccc3[nH]c4c(c3c2)CC(C)CC4)cc1OCC (centres undefined)	none
C[C@@H]1CN([C@H](C)CO)C(=O)Cc2cc(NS(=O)(=O)c3ccc(Cl)cc3)ccc2O[C@H]1CN(C)Cc1ccc(C(F)(F)F)cc1	Apaf1 inhib 41 | Apaf-1 inh conf2 inactive | Rh110 quench inactive
